# Only some compounds are listed: those with a hit (about 1.8% of all), similar ones and a draw of the others.
# M5 antag: CHRM5 antagonism in calcium assay | CHO-hM5 cells, Fluo-8 calcium fluorescence, ACh EC80 | inhibition, % at 3 µM | actives 0.59% (n = 360,000);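 active = inhibition above a per-plate cutoff, the mean of that plate's test compounds plus 3 SD, cut at about 27% in these data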;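 note: 0% = acetylcholine EC80 with DMSO and 100% = DMSO without agonist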
# Target sequence (P08912 whole entry, looked up): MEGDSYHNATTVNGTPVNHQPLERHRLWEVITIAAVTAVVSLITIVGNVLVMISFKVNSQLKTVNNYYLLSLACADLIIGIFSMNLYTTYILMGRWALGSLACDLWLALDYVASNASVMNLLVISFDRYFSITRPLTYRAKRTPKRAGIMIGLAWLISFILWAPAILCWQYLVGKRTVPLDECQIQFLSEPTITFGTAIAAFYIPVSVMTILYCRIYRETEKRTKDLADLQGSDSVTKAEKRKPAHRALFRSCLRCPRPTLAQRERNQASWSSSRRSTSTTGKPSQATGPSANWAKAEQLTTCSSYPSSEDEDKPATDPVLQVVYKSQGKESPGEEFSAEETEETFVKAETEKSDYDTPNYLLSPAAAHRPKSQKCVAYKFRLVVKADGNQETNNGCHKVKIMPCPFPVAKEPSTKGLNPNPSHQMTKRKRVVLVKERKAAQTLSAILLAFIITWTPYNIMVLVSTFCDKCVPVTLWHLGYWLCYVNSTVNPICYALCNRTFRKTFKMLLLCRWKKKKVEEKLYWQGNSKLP
# CHRM4 PAM: CHRM4 positive allosteric modulation; actives 0.4% (n = 360,000); CHO-K1 hM4/Gqi5, Fluo-8 calcium fluorescence, ACh EC20; 0% = ACh EC20, 100% = maximal ACh; AID 624126; activation, % at 3 µM;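 active = activation above its plate's cutoff, the mean activation of sample wells plus 3 SD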
# CHRM4 agonist: agonists of human muscarinic M4 receptor (CHRM4); activation, % at 3 µM; actives 0.14% (n = 360,000); CHO-K1 hM4/Gqi5, Fluo-8 calcium fluorescence; vehicle 0%, full acetylcholine response 100%; P08173;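 active = activation above the run mean over all test wells plus 3 SD, cut at about 32% in these data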;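 note: peak over basal fluorescence ratio per well then scaled between controls; 0% = DMSO wells and 100% = acetylcholine at EC100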
# M4 antag: antagonists of human muscarinic M4 receptor (CHRM4). actives 0.73% (n = 360,000). inhibition, % at 3 µM. AID 624125. P08173. CHO-hM4 cells, ACh EC80, Fluo-8 calcium fluorescence;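 active = inhibition above its plate's cutoff, the mean inhibition of sample wells plus 3 SD, cut at about 27% in these data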;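 note: 0% = acetylcholine EC80 with DMSO and 100% = DMSO without agonist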
# M5 ag: CHRM5 agonism in calcium assay. CHO-K1 hM5 cells, Fluo-8 calcium fluorescence; 0% DMSO wells, 100% maximal acetylcholine response. actives 0.19% (n = 360,000). AID 624037. activation, % at 3 µM. P08912;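 active = activation above the run's mean over test compounds plus 3 SD, cut at about 23% in these data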;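 note: signal is peak over basal fluorescence ratio across the kinetic read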
# M5 PAM: CHRM5 positive allosteric modulation. P08912. CHO-K1 hM5, Fluo-8 calcium, ACh EC20 PAM; 0% = ACh EC20, 100% = ACh EC100. activation, % at 3 µM. actives 0.3% (n = 360,000);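 active = activation above the run cutoff, the mean activation of all test compounds plus 3 SD, cut at about 18% in these data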
#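 Probe or stimulus: acetylcholine, EC20 level; Assay system: human M5 receptor in CHO-K1 cells; Schedule: compound preincubation 140 s before EC20 acetylcholine addition; Technique: intracellular calcium via Fluo-8 fluorescence; Dosing: single-point, 3 µM nominal; Read-out basis: percent activation from peak-over-basal fluorescence ratio, scaled EC20-to-EC100 acetylcholine; Repeats: one well per compound, no replicates.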
# Numbers without * were called inactive.
SMILES,M5 antag,CHRM4 PAM,CHRM4 agonist,M4 antag,M5 ag,M5 PAM
CCN1/C(=C/C(C)=C/c2sc3ccccc3[n+]2CC)Sc2ccccc21,42*,-18,9,34*,3,-18
CN(C)CCC(=O)C(Cc1ccccc1)c1ccccc1 (stereo not drawn),5,-15,4,35*,-18,-19
Cn1cnc([N+](=O)[O-])c1S(=O)(=O)Oc1ccc(Cl)cc1,26,-9,3,28*,-3,-14
Nn1c(SC/C=C/c2ccccc2)nnc1-c1cccnc1,2,7,1,28*,0,3
CN(C)c1ccc(-c2csc(C(C)(O)c3ccc(F)c(F)c3)n2)cc1 (stereo not drawn),4,-9,4,5,-1,-4
CCn1c(COc2ccc(C)cc2)nnc1SCC(=O)C(C)(C)C,-5,-2,2,-9,-1,2
CCOC(=O)C1=C(CN2CCN(C(=O)c3ccco3)CC2)NC(=O)NC1c1ccc(F)cc1 (stereo not drawn),18,-1,2,-5,-4,-4
COc1ccc(CCn2cc(C#N)c(=O)[nH]c2=O)cc1OC,18,-2,2,-5,-2,-14
CCC(=O)Nc1cccc2c1C(=O)N(C)C2=O,-9,10,0,-6,-2,3
CC(C(=O)Nc1cccnc1)c1ccc([N+](=O)[O-])cc1 (stereo not drawn),-8,-4,3,0,2,1
C#CCOCCOCCOCCNc1nc(N2CCN(C(=O)CCCCCCCCCCNC(=O)[C@@H](CCC(=O)O)n3cc(CCCCCN)nn3)CC2)nc(N2CCN(C(=O)CCCCCCCCCCNC(=O)[C@H](CCCCN)n3cc(C[C@@H](C)CC)nn3)CC2)n1,10,-12,33*,4,0,0
CCOCc1nnc(NC(=O)c2cc(OC)c(OC)cc2[N+](=O)[O-])s1,-15,22*,2,-3,3,10
CS(=O)(=O)c1ccccc1C(=O)Nc1ccc(-c2nc3ccccc3[nH]2)cc1,-7,-1,3,2,-4,-1
CCOC(=O)c1sc(NC(=O)CSc2nc(C)cc(C)n2)c(C#N)c1C,-3,5,1,-4,2,-2
CC(C)NC(=O)/C(=C/c1cn(-c2ccccc2)nc1-c1cccc([N+](=O)[O-])c1)NC(=O)c1ccccc1,10,-2,11,32*,3,-11
COc1ccc(CN2CCNC(=O)C2CC(=O)N(Cc2nccn2C)C(C)C)c(OC)c1 (stereo not drawn),-5,31*,1,-1,-3,6
Cc1ccc(-c2nc3sc4c(c3c(=O)n2N)CCCC4)cc1,1,38*,0,7,1,10
Cc1ccc2c(c1)C(=O)N1[C@H]3c4cc(Cl)ccc4OC[C@@H]3[C@H](c3ccccc3)[C@]1(C)C(=O)N2,-6,-5,0,4,4,-3
O=C(COC(=O)C1CC1)Nc1ccc(OC(F)F)cc1,-3,4,2,29*,1,5
O=C(CCC(=O)N1CCOc2ccccc21)NCCCN1CCN(Cc2ccccc2)CC1,-5,-2,1,-11,-3,0
CN(C)S(=O)(=O)c1cccc(NC(=O)c2ccc(COc3ccccc3)cc2)c1,27*,-18,24,22,8,-22
Nc1ccc2nc3c(=O)n(CCc4ccccc4)c(=O)[nH]c3nc2c1,33*,-18,45*,18,165*,-31
CN1/C(=C/C=C(C#N)C#N)C(C)(C)c2ccccc21,1,-7,0,-6,2,9
CC(C)CC(OC(=O)c1nsc(Cl)c1Cl)C(=O)NC1CCCC1 (stereo not drawn),19,-9,-2,6,-4,-6
CN(C)CCCN(C(=O)CCc1ccccc1)c1nc2ccc(F)cc2s1,7,-6,3,7,-3,-1
SMILES,M5 antag,CHRM4 PAM,CHRM4 agonist,M4 antag,M5 ag,M5 PAM
S=C(NCc1ccncc1)Nc1cccc(Cl)c1,12,5,5,0,3,-4
CC(C)C(O)(CC#CCN1CCCC1)c1ccccc1 (stereo not drawn),42*,-26,1,49*,-18,-35
COc1ccc(CNC(=O)CCn2nc(C)c3c(C)n(-c4ccccc4)nc3c2=O)c(OC)c1,13,-4,1,0,-2,-2
O=C(OCn1ncc(Br)c(Br)c1=O)c1ccccc1Cl,4,7,0,24,-1,12
CCOC(=O)c1c(C)[nH]c(C)c1C(=O)CSc1nc2ccccc2[nH]1,2,-14,9,10,2,-6
O=C(NC1CC1)c1ccc2sc([C@H]3C[C@H](O)[C@@H](CO)O3)nc2c1,-1,7,2,-4,1,2
Nc1cccc2cc(-c3ccccc3)oc12,-3,25*,1,-16,4,-3
CC1(C)CC(=O)C2=C(C1)OC(N)=C(C#N)C2c1cccs1 (stereo not drawn),1,-8,0,6,-1,-6
c1ccc2c(c1)CCCc1cc(NCCN3CCOCC3)nnc1-2,1,-7,1,34*,-1,-3
CCNc1nc(=S)nc(NC(C)C)[nH]1,-8,11,0,-2,2,18*
CCC(C)(C)NC(=O)C(c1ccccn1)N(C(=O)c1csnn1)C1CCCCC1 (stereo not drawn),-6,3,1,1,0,23*
CCCOC(=O)c1ccc(NC(=O)CSC2=Nc3ccccc3C3CC=NN23)cc1 (stereo not drawn),2,38*,1,14,1,6
O=C(CCc1nnc2n(Cc3ccc(F)cc3)c(=O)c3ccccc3n12)NCCCN1CCOCC1,8,-1,13,8,-2,-4
CN(C)/C=C(\C#N)C(=O)N/N=C/c1ccccc1,-9,15,1,-3,-1,18*
CCCNC(=O)C1(C)CCCN(Cc2cccs2)C1 (stereo not drawn),-4,4,1,-9,0,-3
CCCn1c(=S)[nH]c2cc(C(=O)N3CCN(c4ccccc4OC)CC3)ccc2c1=O,1,8,2,39*,1,0

# Screening data deposited in PubChem BioAssay by The Scripps Research Institute Molecular Screening Center.
